KCNQ1 act: potentiators or activators of human KCNQ1 potassium channel; P51787; CHO-K1 KCNQ1, thallium flux FluxOR fluorescence; stronger effect = higher value; B-score at 10 µM; 0.35% of 310,000 active; AID 2648;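 active means fluorescence ratio B-score, a plate-corrected score, at least three library SD, with initial intensity B-score within 5 SD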
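System: Stable KCNQ1 CHO-K1 line | Incubation: 90 min dye loading and 20 min compound exposure, both at room temperature | Measure: Ratio B score | Medium: Assay buffer for compound exposure, DMSO matched across wells | Compound dosing: Single-concentration screen | Probe or stimulus: K+/Tl+ depolarizing stimulus | Measured by: Kinetic FluxOR fluorescence, 10 s baseline plus 110 s post-stimulus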
KCNK9 inh: inhibitors of human KCNK9 two-pore domain potassium channel | Q9NPC2 | AID 488922 | HEK293 KCNK9, FluxOR thallium flux fluorescence; stronger effect = lower value | 1.2% of 310,000 active | B-score at 10 µM;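 active means ratio B-score over 3 SD below the library mean, with starting fluorescence within 5 SD of its mean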;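 further: negative B-score means less thallium flux so channel inhibition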
KCNQ1 block: blocks the human KCNQ1 potassium channel. P51787. B-score at 10 µM. CHO-K1 KCNQ1, FluxOR thallium flux fluorescence; stronger effect = higher value. 1.3% of 310,000 active;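 active means compounds whose thallium flux B-score, printed positive for inhibition, exceeds three library SD while starting fluorescence stays within three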;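 further: channel opened by potassium depolarization with thallium stimulus after 20 min compound exposure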
Kir21 inh: inhibitors of mouse Kir2.1 inward-rectifier potassium channel | HEK293-Kir2.1, FluxOR thallium flux fluorescence; stronger effect = lower value | B-score at 10 µM | 0.85% of 310,000 active | AID 1672;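 active means fluorescence ratio B-score at or below minus 3 SD of library scores, with starting-brightness B-score within 2 SD, cut at about -4.2 in these data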;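 further: channel flux triggered by added potassium and thallium sulfate stimulus; B-score of peak minus minimum fluorescence over baseline after thallium stimulus; more negative B-score means stronger Kir2.1 block with less thallium influx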
KCNK3 block: human KCNK3 channel inhibition, primary screen; O14649; CHO-KCNK3 thallium flux, FluxOR fluorescence; stronger effect = lower value; B-score at 10 µM; 0.84% of 340,000 active;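 active means B-score under library mean minus 4 SD, starting fluorescence ratio at most library mean plus 5 SD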;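 further: more negative B-score means stronger inhibition of thallium flux through KCNK3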
hERG protect: compounds protecting human hERG from proarrhythmic drug block. Q12809. CHO-hERG, FluxOR thallium flux, dofetilide IC70 present. activation (rescue from dofetilide block), less the hit threshold, % at 10 µM. 0.51% of 310,000 active. AID 1511;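 active means activation above the mean of controls blocked by dofetilide plus 5 SD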;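 further: thallium influx through hERG after potassium depolarization seen as dye fluorescence rise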
KCNK9 block conf: confirmation of human KCNK9 potassium channel inhibitors. shares compounds with KCNK9 inh. HEK293 KCNK9 cells, FluxOR thallium flux fluorescence. inhibition, % at 10 µM. 43% of 4,900 active;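 active means thallium signal inhibited by more than 5 SD of the compound-free buffer control wells, on both duplicate plates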;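 further: 0% = assay buffer control wells without compound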
Kir2-1 spec: mouse Kir2.1 off-target activity of KCNK9 modulators | shares compounds with KCNK9 inh | Kir2.1 cells, FluxOR thallium flux fluorescence | inhibition, % at 10 µM | 4% of 4,900 active;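 active means thallium signal drop more than 5 SD beyond the mean of the no-compound control wells, seen in both duplicate plates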;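 further: signal is fluorescence rise after thallium addition divided by baseline fluorescence; plate controls were assay buffer only for no effect and full block by chlorpromazine control for full effect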
KCNK9 uninduced: non-induced cell nonspecific activity of KCNK9 modulators; shares compounds with KCNK9 inh; non-induced KCNK9-HEK293, FluxOR thallium flux; inhibition, % at 10 µM; 40% of 4,900 active; AID 492997;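 active means thallium signal drop beyond 5 SD of the untreated control mean, on both duplicate plates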;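 further: plate controls were buffer only IC0 wells for no effect and SID17386958 at its maximal inhibitory level for full effect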
* marks the source's active call; other numbers are inactive results. Rows were chosen to be rich in hits. Some 3.8% of all compounds tested hit in one or more screens of this group.

Screening O=C(CSc1nc(Cc2ccccc2)nc2ccccc12)c1ccc2c(c1)OCCO2 returned KCNQ1 act inactive, KCNK9 inh -14*, KCNQ1 block inactive, Kir21 inh 0.88, KCNK3 block inactive, hERG protect -3, KCNK9 block conf 57%*, Kir2-1 spec inactive and KCNK9 uninduced 34%*.
`Cc1cc(CNC(=O)C2CCC(=O)N(Cc3ccccc3F)C2)on1` (configuration not stated) gave KCNQ1 act inactive, KCNK9 inh inactive, KCNQ1 block inactive, Kir21 inh -1, KCNK3 block inactive and hERG protect -7.
`CCc1c(C)nc(N2CCN(c3cccc(OC)c3)CC2)[nH]c1=O` gave KCNQ1 act inactive, KCNK9 inh inactive, KCNQ1 block inactive, Kir21 inh -0.02, KCNK3 block inactive and hERG protect -2.
COc1ccc(-n2nnnc2/C=C/Nc2cc(C(F)(F)F)ccc2OC)cc1 was read as KCNQ1 act inactive, KCNK9 inh -12*, KCNQ1 block inactive, Kir21 inh 1.8, KCNK3 block inactive, hERG protect -9, KCNK9 block conf 34%*, Kir2-1 spec inactive and KCNK9 uninduced 43%*.
For C=CCSc1nnc(CCCCCN2C(=O)c3cccc4cccc(c34)C2=O)o1 the results were KCNQ1 act inactive, KCNK9 inh inactive, KCNQ1 block inactive, Kir21 inh 0.81, KCNK3 block inactive, hERG protect -10, KCNK9 block conf inactive, Kir2-1 spec 35%* and KCNK9 uninduced inactive.
For Cc1nnnn1/C(=C\c1ccccc1)C(=O)OCC(=O)Nc1cccc(S(=O)(=O)N(C)C)c1 the results were KCNK3 block inactive.
Screening COc1ccc2cc(C(=O)C3CCCN(Cc4cccc(C)n4)C3)ccc2c1 (configuration not stated) returned KCNQ1 act inactive, KCNK9 inh inactive, KCNQ1 block inactive, Kir21 inh -2.5, KCNK3 block inactive and hERG protect -10.
`Cc1nn(-c2cc(C(F)(F)F)ccc2Cl)c2nc(C(Cl)(Cl)Cl)[nH]c(=O)c12` gave KCNQ1 act inactive, KCNK9 inh inactive, KCNQ1 block inactive, Kir21 inh 0.54, KCNK3 block inactive, hERG protect -4, KCNK9 block conf inactive, Kir2-1 spec inactive and KCNK9 uninduced inactive.
For CCCCN(C(=O)c1ccc2c(c1)OCO2)c1c(N)n(CC(C)C)c(=O)[nH]c1=O the results were KCNK3 block inactive.
CC(=O)c1ccc(Oc2ccc(C(C)=O)cc2)cc1 was read as KCNQ1 act inactive, KCNK9 inh inactive, KCNQ1 block inactive, Kir21 inh 1.3, KCNK3 block inactive and hERG protect -6.
Nc1ccc(C(=O)OCC(=O)N2CCN(C(=O)c3ccco3)CC2)cc1[N+](=O)[O-] was read as KCNQ1 act inactive, KCNK9 inh inactive, KCNQ1 block inactive, Kir21 inh 0.87, KCNK3 block inactive and hERG protect 0.
Screening Cc1[nH]c2ccccc2c1CCN(Cc1cccs1)C(=S)Nc1ccccc1 returned KCNQ1 act inactive, KCNK9 inh -8.2*, KCNQ1 block inactive, Kir21 inh -0.02, KCNK3 block inactive, hERG protect -8, KCNK9 block conf 34%*, Kir2-1 spec inactive and KCNK9 uninduced 31%*.
For COc1ccc(C(C)=O)cc1COc1ccc(Cl)cc1Cl the results were KCNQ1 act inactive, KCNK9 inh -14*, KCNQ1 block inactive, Kir21 inh 0.74, KCNK3 block inactive, hERG protect 0, KCNK9 block conf 50%*, Kir2-1 spec inactive and KCNK9 uninduced 37%*.
COc1ccc(NC(=O)C2CC(=O)n3c(nc4ccccc43)N2)cc1 (configuration not stated) was read as KCNQ1 act inactive, KCNK9 inh inactive, KCNQ1 block inactive, Kir21 inh 0.38, KCNK3 block inactive and hERG protect -11.
Screening Cc1ccc(SCc2ccc(C(=O)N3CCCCC3)cc2)cc1 returned KCNQ1 act inactive, KCNK9 inh inactive, KCNQ1 block inactive, Kir21 inh 0.86, KCNK3 block inactive, hERG protect -6, KCNK9 block conf inactive, Kir2-1 spec inactive and KCNK9 uninduced inactive.
For COc1nccnc1NS(=O)(=O)c1ccc(NCc2cc(Br)ccc2O)cc1 the results were KCNQ1 act inactive, KCNK9 inh inactive, KCNQ1 block inactive, Kir21 inh -1.4, KCNK3 block inactive and hERG protect -10.
`CNc1nc(SCc2ccccc2Cl)nc2c1CCCC2` gave KCNQ1 act inactive, KCNK9 inh -11*, KCNQ1 block inactive, Kir21 inh 3.5, KCNK3 block inactive, hERG protect -8, KCNK9 block conf 28%*, Kir2-1 spec inactive and KCNK9 uninduced 38%*.
COc1ccc(CNCc2ccncc2)c(OC)c1 was read as KCNQ1 act inactive, KCNK9 inh inactive, KCNQ1 block inactive, Kir21 inh 0.39, KCNK3 block inactive and hERG protect -1.
`Cc1c(N(C)S(=O)(=O)c2cc(C(=O)Nc3ccccn3)ccc2Cl)c(=O)n(-c2ccccc2)n1C` gave KCNQ1 act inactive, KCNK9 inh inactive, KCNQ1 block inactive, Kir21 inh -0.89, KCNK3 block inactive and hERG protect -6.
Screening c1ccc(OCc2noc(CN3CCC(C4CCCCC4)C3)n2)cc1 (configuration not stated) returned KCNQ1 act inactive, KCNK9 inh inactive, KCNQ1 block inactive, Kir21 inh 0.78, KCNK3 block inactive, hERG protect -7, KCNK9 block conf inactive, Kir2-1 spec inactive and KCNK9 uninduced inactive.
For N#CC(c1ccccc1)C1CCN(Cc2ccccc2)CC1 (configuration not stated) the results were KCNQ1 act inactive, KCNK9 inh inactive, KCNQ1 block inactive, Kir21 inh -5.2*, KCNK3 block inactive, hERG protect -8, KCNK9 block conf inactive, Kir2-1 spec inactive and KCNK9 uninduced inactive.

Bioassay records (PubChem)
